Compound activity from PubChem.
In the library only some 3.5% were active in any assay of this set; here they are far more common.
MrgX1 ag – agonists of human MrgX1 receptor, primary screen, HEK293 cells, Fluo-4 calcium flux; Mas-related G-protein coupled receptor member X1 (Homo sapiens), Q96LB2; AID 588627, 2011; 310,000 tested, 0.44% active; Fluo-4 calcium fluorescence, agonist mode; active compounds read high; B-score at 10 µM;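 active = calcium response B-score plate-corrected fluorescence ratio at least 3 library SD, with starting fluorescence B-score inside 5 SD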
Target sequence (Q96LB2 whole entry, looked up): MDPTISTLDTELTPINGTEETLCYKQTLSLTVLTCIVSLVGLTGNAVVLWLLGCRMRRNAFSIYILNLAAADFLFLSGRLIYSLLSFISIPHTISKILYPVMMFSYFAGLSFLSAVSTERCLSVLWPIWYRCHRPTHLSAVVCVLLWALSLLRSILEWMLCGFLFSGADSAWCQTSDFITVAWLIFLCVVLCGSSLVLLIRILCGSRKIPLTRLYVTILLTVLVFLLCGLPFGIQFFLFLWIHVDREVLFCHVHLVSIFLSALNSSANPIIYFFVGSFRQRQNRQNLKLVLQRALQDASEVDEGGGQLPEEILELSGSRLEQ
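Test system: HEK293 cells stably expressing human MrgX1 receptor; Input: fifteen thousand cells per well; Dosing: compound delivered in addition one of three; Schedule: overnight seeding, then 1 h dark dye loading; Technique: Fluo-4 NW calcium fluorescence; Measure: B-scored fluorescence response ratio; Controls: positive and negative controls per plate.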
RGS4 act – RGS4 potentiators or activators, primary screen, cell-based, HEK293 M3R inducible RGS4, calcium flux; carbachol calcium flux Fluo4; active compounds read low; B-score at 10 µM; 310,000 tested, 0.92% active;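 active = B-score of the integrated calcium signal more than 4 SD below the library mean, with starting fluorescence not abnormally high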;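 note: negative B-score means reduced calcium response which marks RGS4 activation or potentiation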
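System: HEK293 FlpIn-TREx cells, stable M3R, doxycycline-inducible RGS4. Timing: overnight RGS4 induction, 30 min dye load 37 °C, 20 min compound RT. Also added: carbachol, ECmax concentration. Measured by: Fluo4 fluorescence kinetic imaging of calcium. Evaluation: integrated calcium ratio converted to B score.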
RGS4 block – RGS4 inhibitors, primary screen, cell-based, HEK293 M3R inducible RGS4, calcium flux | B-score at 10 µM | Regulator of G-protein signaling 4 (Homo sapiens), P49798 | Fluo-4 calcium flux; active compounds read high; triggered by carbachol at its EC20 | 310,000 tested, 0.45% active;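 active = B-score, a plate-corrected calcium signal, over three deviations above library mean, with baseline fluorescence within five deviations of library mean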;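 note: RGS4 expression induced by doxycycline in cells with stable M3 receptor; B-score is computed from the integrated fluorescence ratio over baseline after carbachol; higher B-score means a larger calcium signal and so more RGS4 inhibition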
Target sequence (P49798 whole entry, looked up): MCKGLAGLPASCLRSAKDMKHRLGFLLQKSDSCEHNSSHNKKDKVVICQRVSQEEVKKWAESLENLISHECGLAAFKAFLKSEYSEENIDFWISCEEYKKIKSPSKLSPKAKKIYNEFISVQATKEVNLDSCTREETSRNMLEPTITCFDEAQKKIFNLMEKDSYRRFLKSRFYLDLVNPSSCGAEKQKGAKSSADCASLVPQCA
MrgX1 PAM – positive allosteric modulators of MrgX1, primary screen, HEK293 cells, Fluo-4 calcium flux | 310,000 tested, 0.63% active | B-score at 10 µM | FDSS; active compounds read high | AID 588675, 2011;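 active = plate-corrected calcium response at least 3 library SD above typical, normal starting fluorescence, not activating the receptor alone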;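 note: compound read alongside a low EC10 to EC30 dose of BAM8-22 agonist; peak minus trough fluorescence over baseline measured at the second addition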
MrgX1 antag – antagonists of human MrgX1 receptor, primary screen, HEK293 cells, Fluo-4 calcium flux | Mas-related G-protein coupled receptor member X1 (Homo sapiens), Q96LB2 | B-score at 10 µM | BAM8-22 antagonism; active compounds read low | 310,000 tested, 1.3% active;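 active = calcium-response B-score plate-corrected more than 3 library SD below zero, starting fluorescence within 5 deviations, no agonist response on first addition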;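 note: peak minus trough fluorescence over baseline after final BAM8-22 challenge near maximal dose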
MrgX1 PAM conf – MrgX1 positive allosteric modulators, duplicate retest, confirmation, HEK293 cells, Fluo-4 calcium flux | shares compounds with MrgX1 PAM | Fluo-4 calcium fluorescence, FDSS | activation (ratio percentage), % at 10 µM | 1,200 tested, 13% active | AID 602413, 2012;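 active = ratio at least 3 SD above the weak peptide control, stable starting fluorescence, no direct agonism earlier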;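 note: compound followed by low BAM8-22 agonist challenge near EC20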
MrgX1 antag conf – MrgX1 receptor antagonists, duplicate retest, confirmation, HEK293 cells, Fluo-4 calcium flux; shares compounds with MrgX1 antag; BAM8-22 calcium flux; active compounds read low; remaining BAM8-22 calcium response % of control (active compounds read low), % at 10 µM; 2,300 tested, 19% active; AID 602420, 2012;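 active = remaining agonist calcium response no higher than 100% minus 3 SD of agonist-only control wells, with starting fluorescence near control levels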;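 note: agonist BAM8-22 given at a near maximal EC90 to ECmax level; peak minus minimum fluorescence divided by baseline after agonist addition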
HEK293 Ca flux – nonspecific calcium signal in parental HEK293, confirmation, counter-screen for MrgX1 antagonist project, parental HEK293 cells, Fluo-4 calcium flux. shares compounds with MrgX1 antag. Fluo-4 calcium fluorescence, FDSS. fluorescence ratio F(max-min)/F0 at 10 µM. 4,000 tested, 2% active. AID 624111, 2012;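 active = duplicate-averaged calcium fluorescence ratio at least three times the standard deviation of buffer wells, a nonspecific response in parental cells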
HEK293 Ca counter – calcium response in parental HEK293 cells, primary screen, counter-screen for MrgX1 allosteric activator project, cell-based, Fluo-4 calcium flux, duplicate | AID 624114, 2012 | Fluo-4 fluorescence ratio; active compounds read high | shares compounds with MrgX1 antag | fluorescence ratio F(max-min)/F0 at 10 µM | 4,000 tested, 0.4% active;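 active = calcium fluorescence ratio, averaged over duplicates, at least 3 SD of the buffer-well ratio, meaning a nonspecific response in receptor-free cells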;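 note: untransfected parental HEK293 lacking MrgX1 used as counterscreen for MrgX1 allosteric activators; fluorescence change taken during the second addition on a kinetic imager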
HEK293 Ca cntr2 – calcium response in parental HEK293 cells, primary screen, counter-screen for MrgX1 agonist project, cell-based, Fluo-4 calcium flux, duplicate, agonist mode; 4,000 tested, 8.7% active; Fluo-4 calcium fluorescence (FDSS); active compounds read high; fluorescence ratio F(max-min)/F0 at 10 µM; shares compounds with MrgX1 antag;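 active = calcium fluorescence ratio at least three times the spread of buffer wells, meaning a non-specific response in parental cells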
Hits are given with their value; n = inactive; x = no result given.

SMILES	MrgX1 ag	RGS4 act	RGS4 block	MrgX1 PAM	MrgX1 antag	MrgX1 PAM conf	HEK293 Ca flux	HEK293 Ca counter	HEK293 Ca cntr2	others
Cc1ccc(C)n1-n1cnc2sc(-c3ccccc3)cc2c1=O	n	n	n	7.8	n	n	n	n	n
O=C(N/N=C/c1ccncc1)C1C2CCCCCCC21 (stereo not given)	n	n	n	n	n	x	x	x	x
N#Cc1c(/N=C/C=C/c2ccccc2)sc2c1CCCC2	n	n	n	8	n	n	n	n	n
COc1cccc(/C=N/n2c(SC)nnc2-c2ccccc2)c1O	n	n	n	20	n	154%	n	n	n
Cc1ccc(C)n1-n1c(C)nc2sc(-c3ccccc3)cc2c1=O	n	n	n	19	n	n	n	n	n
Cc1c(Cl)cccc1NC(=O)CC1NCCNC1=O (stereo not given)	n	n	n	13.5	n	n	n	n	n
O=C(NCc1ccc(F)cc1)C1CCCN(S(=O)(=O)c2ccc(-n3cnnn3)cc2)C1 (stereo not given)	n	n	n	8	n	n	n	n	n
O=C(CCSc1ccccc1)N1CCCC1	n	n	n	n	n	x	x	x	x
CC(C)C(O)(c1ccccc1)C(CN1CCOCC1)c1ccccc1 (stereo not given)	n	n	n	8.4	n	n	n	n	n
COc1ccc(-c2csc(=NCCO)n2-c2ccccc2)cc1	n	n	n	8.7	-5.8	20%	n	n	n	MrgX1 antag conf=n
CN(C)CCCNC(=S)N(CCO)Cc1cc2cc3c(cc2[nH]c1=O)OCO3	n	n	n	n	n	x	x	x	x
Cc1cc(-c2ccccc2)nn1-c1nc2c(c(=O)[nH]c(=O)n2C)n1C	n	n	n	n	n	x	x	x	x
CCOC(=O)c1ccc(NC(=S)NCCCN2CCCC2=O)cc1	n	n	n	8.6	n	n	n	n	n
CC(NC(=O)CN1CCCC1)C12CC3CC(CC(C3)C1)C2 (stereo not given)	n	n	n	n	n	x	x	x	x
COc1ccc(-c2cnnc(N/N=C/c3ccc(O)cc3)n2)cc1	n	n	n	n	n	x	x	x	x
CSc1nnc(SCC2=NNC(=O)SC2)s1	n	n	n	n	n	x	x	x	x
CCOC(=O)c1cccc(NC(=O)CCc2ccccc2)c1	n	n	n	8.1	n	n	n	n	n
COc1ccc(NC(=S)N(CCN2CCCCC2)Cc2ccco2)cc1	n	n	n	10.3	n	n	n	n	n
CN1CCN(CCCNC(=O)c2ccc(/C=C3\Sc4ccccc4N(Cc4ccccc4F)C3=O)cc2)CC1	x	n	n	x	x	x	x	x	x
O=C(Nc1cccnc1)c1cc2cc(Br)ccc2o1	n	n	n	n	n	x	x	x	x
Cc1nn(C)c(C(=O)NC2C3CC4CC(C3)CC2C4)c1Cl (stereo not given)	n	n	n	13	n	n	n	n	n
Cc1c(CCO)c(=O)[nH]n1S(=O)(=O)c1ccc(Cl)cc1Cl	n	n	n	n	n	x	x	x	x
O=C(NCc1ccccn1)c1cc(Cl)ccc1OCc1ccccc1	n	n	n	6.86	n	n	n	n	n
